Here are results for 1 compound from ChEMBL document CHEMBL6078712, “Triterpenoid phthalimides as selective anti-cancer agents targeting mitochondrial apoptosis” (Eur J Med Chem, 2025).

Calls of active or inactive are those of the source. No cut-off for these calls is given here.

The nature of data set [1]: Stability in human plasma assessed as compound remaining at 2 uM incubated for 15 mins by RF-MS analysis. Format: ADME, cell-free. The following applies: read-out: Stability. Summed up: (§1)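 Human plasma stability, plasma protein binding and liver microsome stability, each run in triplicate. Error deviations below 10 %.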
Data set [2] relates to CCRF-CEM. As to the kind of experiment: Inhibition of DNA synthesis in human CCRF-CEM cells at 5 times IC50 incubated for 24 hrs by BrdU incorporation based flow cytometry. Format: functional. Summed up: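 Fixed in ice-cold 70 % ethanol, DNA denatured in 2 M HCl for 30 min, neutralised with borax. Stained with anti-BrdU plus FITC secondary, then PI/RNase A for 1 h. Flow cytometry; % BrdU-positive cells.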
Background: Incorporation of labelled thymidine or its analogues reports DNA synthesis.

Data set [3] concerns CCRF-CEM. As to the kind of experiment: Induction of cell cycle arrest in human CCRF-CEM cells assessed as downregulation of Cyclin A expression at 5 times IC50 incubated for 24 hrs by Western blotting analysis. Format: functional, cell-based. The method, boiled down: (§2)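 30 µg protein per lane on SDS-PAGE, transferred to nitrocellulose, blocked in 5 % BSA/TBS-Tween. Primary antibodies overnight at 4 °C (Akt, P-Akt Ser473, STAT-3, caspase-3, PARP, cyclin D, cyclin A, Bcl-xL, Bak, Bid, Bim), then HRP secondary and ECL detection. GAPDH as loading control.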
(In general: Immunoblotting shows a protein as a band on a membrane.)

Data set [4] in a line: Metabolic stability in human liver microsomes assessed as parent compound remaining at 2 uM incubated for 60 mins in presence of NADPH by RF-MS analysis. Format: ADME, Microsome. The settings on record: read-out: Stability. The method, boiled down: as §1
(Microsomes from liver hold many membrane-bound enzymes, among them those of drug oxidation.)

Data set [5] relates to CCRF-CEM. Briefly: Induction of apoptosis in human CCRF-CEM cells assessed as late apoptotic cells at 1 times IC50 incubated for 24 hrs by Annexin V-FITC and PI staining based flow cytometric analysis (reference value: 0.4 %). Format: functional. The method, boiled down: (§3)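 Washed in Ca2+-containing binding buffer, then stained 15 min at room temperature in the dark with Annexin V-FITC and propidium iodide (PI at half the kit-recommended level). Read at once by flow cytometry with a 488 nm laser, ≥10,000 cells. Debris excluded; quadrants viable, early apoptotic, late apoptotic/necrotic, necrotic. Three independent experiments.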

A short description of data set [6]: Plasma protein binding in human assessed as fraction bound at 10 uM incubated for 4 hrs by rapid equilibrium dialysis based RF-MS analysis. Format: ADME, cell-free. The following applies: read-out: PPB (converted). The method, boiled down:
as §1

Data set [7] deals with U2OS. Briefly: Cytotoxicity against human U2OS cells assessed as inhibition of cell growth incubated for 72 hrs by MTS assay. Format: functional, cell-based. Summed up:
(§4)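 MTS assay on eight human cancer lines and two non-tumour fibroblast lines. IC50 is the concentration that inhibits cell growth by 50 %. SD typically up to 15 % of the mean.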

Data set [8] can be described thus: Stability in human plasma assessed as compound remaining at 2 uM incubated for 60 mins by RF-MS analysis. The following applies: read-out: Stability. Format: ADME, cell-free. Summed up: as §1
Data set [9] in a line: Cytotoxicity against human BJ cells assessed as inhibition of cell growth incubated for 72 hrs by MTS assay. Format: toxicity, cell-based. Summed up: as §4
Data set [10] concerns CCRF-CEM. As to the kind of experiment: Induction of apoptosis in human CCRF-CEM cells assessed as late apoptotic cells at 5 times IC50 incubated for 24 hrs by Annexin V-FITC and PI staining based flow cytometric analysis (reference value: 0.4 %). Format: functional. The method, boiled down:
as §3

Data set [11] has as its system CCRF-CEM. Briefly: Cytotoxicity against human CCRF-CEM cells assessed as inhibition of cell growth incubated for 72 hrs by MTS assay. Format: functional, cell-based. Summed up: as §4
The test system of data set [12] is CCRF-CEM. Briefly: Induction of apoptosis in human CCRF-CEM cells assessed as necrotic cells at 5 times IC50 incubated for 24 hrs by Annexin V-FITC and PI staining based flow cytometric analysis (reference value: 0.4 %). Format: functional. Summed up:
as §3

Data set [13] concerns CCRF-CEM. As to the kind of experiment: Induction of cell cycle arrest in human CCRF-CEM cells assessed as downregulation of AKT phosphorylation at 1 times IC50 incubated for 24 hrs by Western blotting analysis. Format: functional, cell-based. The method, boiled down:
as §2

By IC50 is commonly meant the concentration needed to halve the response being measured. For `CC(=O)O[C@H]1CC[C@]2(C)[C@H]3CC[C@@H]4[C@H]5[C@H](c6cc7c(c(-c8ccccc8)c6)C(=O)N(c6cc[nH]n6)C7=O)CC[C@]5(C(=O)O)CC[C@@]4(C)[C@]3(C)CC[C@H]2C1(C)C`, the remaining at 0.25 h, 2 µM in [1] was determined as 97%. In addition, in data set [2], the “inhibition (INH)” value was 9.9%. Besides, the outcome in data set [3] and in [13] was Active. The figures for the remaining at 1 h, 2 µM in data set [4] and in data set [8] were 81% and 92%, respectively. For the same compound, the Activity was found to be 2.4% in data set [5], 5.5% in [10] and 0.1% in data set [12]. Besides, the fraction unbound at 4 h, 10 µM in data set [6] is 0.121. The half-maximal inhibitory concentration (IC50) in data set [7] turned out to be 13.8 µM; in data set [11], 5.13 µM. Besides, in [9], the 50% inhibitory concentration (IC50) at 72 h was determined as 31.8 µM.
